From ChEMBL document CHEMBL1122069, “Double-head haptens. Synthesis of and experimentally induced contact sensitivity to substances containing two unrelated haptens, pyrocatechol and alpha-methylene-gamma-butyrolactone, in the same molecule” (1982)

Tests used:
Format in all cases: functional
[1] = species on record: Cavia porcellus; assay: Results of Open epicutaneous test (OET) in guinea pigs sensitized by mono […] (19) and expressed as No. of sensitive animals out of 8 animals tested
How it was run: (§1)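 Guinea pigs sensitized by an injection repeated 4 times on alternate days, followed by 15 days rest before open epicutaneous challenge. Controls received intradermal 1:1 FCA-saline emulsion on alternate days, five injections in all. Irritation thresholds were first set on FCA-injected controls using the elicitation procedure. Read-out was average skin reaction and number of sensitive animals.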

[2] = species on record: Cavia porcellus; assay: Results of Open epicutaneous test (OET) in guinea pigs sensitized by mixture of mono […] (18) and (19) and expressed as No. of sensitive animals out of 8 animals tested; how it was run: as §1
[3] = species on record: Cavia porcellus; assay: Open epicutaneous test (OET) was conducted using 0.72 M compound deposited on a circular shaved flank of guinea pig sensitized by mono […] (19); no reaction; conditions: in the assay text read “0.072 M” for “0.72 M”; how it was run: as §1
[4] = species on record: Cavia porcellus; assay: Results of Open epicutaneous test (OET) in guinea pigs sensitized by mono […] (18) and expressed as No. of sensitive animals out of 8 animals tested; how it was run: as §1
[5] = species on record: Cavia porcellus; assay: Results of Open epicutaneous test (OET) in guinea pigs sensitized by bi […] (3) and expressed as No. of sensitive animals out of 8 animals tested; how it was run: as §1
[6] = species on record: Cavia porcellus; assay: Open epicutaneous test (OET) was conducted using 0.72 M compound deposited on a circular shaved flank of guinea pig sensitized by mono […] (18); no reaction; how it was run: as §1
[7] = species on record: Cavia porcellus; assay: Open epicutaneous test (OET) was conducted using 0.72 M compound deposited on a circular shaved flank of guinea pig sensitized by bi […] (3); erythema on the test area; conditions: in the assay text read “0.072 M” for “0.72 M”; how it was run: as §1
[8] = species on record: Cavia porcellus; assay: Open epicutaneous test (OET) was conducted using 0.72 M compound deposited on a circular shaved flank of guinea pig sensitized by mixture of mono […] (18) and (19); erythema on the test area; how it was run: as §1
[9] = species on record: Cavia porcellus; assay: Open epicutaneous test (OET) was conducted using 0.72 M compound deposited on a circular shaved flank of guinea pig sensitized by mono […] (19); erythema plus swelling going well beyond test area.; how it was run: as §1
[10] = species on record: Cavia porcellus; assay: Open epicutaneous test (OET) was conducted using 0.72 M compound deposited on a circular shaved flank of guinea pig sensitized by double […] (3); no reaction; how it was run: as §1
[11] = species on record: Cavia porcellus; assay: Open epicutaneous test (OET) was conducted using 0.72 M compound deposited on a circular shaved flank of guinea pig sensitized by mono […] (18); erythema on the test area; how it was run: as §1

SMILES | No. of sensitive animals [1] | No. of sensitive animals [2] | Average skin reaction [3] | No. of sensitive animals [4] | No. of sensitive animals [5] | Average skin reaction [6] | Average skin reaction [7] | Average skin reaction [8] | Average skin reaction [9] | Average skin reaction [10] | Average skin reaction [11]
C=C1CC(CCCCCCc2cccc(O)c2O)OC1=O (centres undefined) | 1 | 8 | <0.1 | 3 | 6 | 0.2 | 0.9 | 0.9 | – | – | –
C=C1CC(CCCCCCc2cccc(OC)c2OC)OC1=O (centres undefined) | 8 | 8 | – | 0 | 0 | 0 | – | 1.1 | 2.6 | 0 | –
CC1CC(CCCCCCc2cccc(O)c2O)OC1=O (centres undefined) | 0 | 8 | 0 | 7 | 6 | – | 0.8 | 1.1 | – | – | 1.4
